Source: ChEMBL document CHEMBL1141019, “New cyclic tetrapeptides from Nonomuraea sp. TA-0426 that inhibit glycine transporter type 1 (GlyT1)” (Bioorg Med Chem Lett, 2008)
Residues, ends and D or L forms follow the SMILES beside them.

These molecules were tested on T98G (assay: Inhibition of [3H]glycine uptake in human T98G cells).
Type: functional, cell-based
Outline: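 T98G cells (2 × 10⁴ cells/well) plated, held 24 h at 37 °C in humidified incubator; washed, then exposed at room temperature to 250 nM [³H]-glycine plus test sample for 15 min. Cells washed, lysed in 0.5 M NaOH, radioactivity read by scintillation counting. IC50 from nonlinear regression curve fit; means of two experiments.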

Compared with `CN(CC[C@@H](Oc1ccc(-c2ccccc2)cc1)c1ccc(F)cc1)CC(=O)O`, `CC[C@H](C)[C@@H]1NC(=O)[C@H](Cc2ccccc2)NC(=O)[C@H]([C@H](CS(=O)(=O)O)C(C)=O)NC(=O)[C@H]([C@@H](C)CC)NC1=O` is 2.6-fold higher in IC50: 4.8 nM for the first, 12.5 nM for the second.

Going from `CC[C@H](C)[C@@H]1NC(=O)[C@H](Cc2cn(OC)c3ccccc23)NC(=O)[C@H](CCCCC(C)=O)NC(=O)[C@H]2CCCCN2C1=O` to `CC[C@H](C)[C@@H]1NC(=O)[C@H](Cc2ccccc2)NC(=O)[C@H]([C@@H](C)CC)NC(=O)[C@H]([C@@H](C)CC)NC1=O` (cyclo(FIII)), the IC50 falls from 71.8 nM to 21.2 nM (3.4-fold). The second is the more potent here.

`CC[C@H](C)[C@@H]1NC(=O)[C@H](Cc2ccccc2)NC(=O)[C@H]([C@H](C)[C@@H](C)O)NC(=O)[C@H](C(C)C)NC1=O` and `CC[C@H](C)[C@@H]1NC(=O)[C@H](C(C)C)NC(=O)[C@H](Cc2ccccc2)NC(=O)[C@H]([C@H](C)[C@@H](C)O)NC1=O` are within 1.5-fold of each other in IC50: 5.5 nM for the first, 5 nM for the second.

`CC(C)[C@@H]1NC(=O)[C@H](Cc2ccccc2)NC(=O)[C@H]([C@H](C)[C@@H](C)O)NC(=O)[C@H](C(C)C)NC1=O` and `CC[C@H](C)[C@@H]1NC(=O)[C@H](Cc2ccccc2)NC(=O)[C@H]([C@H](C)[C@@H](C)O)NC(=O)[C@H]([C@@H](C)CC)NC1=O` are within 1.5-fold of each other in IC50: 4 nM for the first, 3.5 nM for the second.

Compared with `CC[C@H](C)[C@H](N)C(=O)N[C@H](C(=O)N[C@H](C(=O)N[C@@H](Cc1ccccc1)C(=O)O)[C@@H](C)CC)[C@@H](C)CC` (H-IIIF-OH), `CC[C@H](C)[C@@H]1NC(=O)[C@H](Cc2ccccc2)NC(=O)[C@H]([C@@H](C)CC)NC(=O)[C@H]([C@@H](C)CC)NC(=O)[C@H]([C@@H](C)CC)NC1=O` (cyclo(FIIII)) is 25-fold lower in IC50: 16400 nM for the first, 655 nM for the second. The second is the more potent here.

In the case of `CC[C@H](C)[C@@H]1NC(=O)[C@H](Cc2ccccc2)NC(=O)[C@H]([C@@H](C)CC)NC(=O)[C@H]([C@@H](C)CC)NC(=O)[C@H]([C@@H](C)CC)NC(=O)[C@H]([C@@H](C)CC)NC1=O` (cyclo(FIIIII)), the IC50 is reported as 1680 nM.
